In assay [1] the test system is Brassica rapa subsp. oleifera. The assay can be described thus: Inhibition of root growth of Brassica campestris at 100 mg/L. Type of assay: functional. In a few lines: (§1)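 Seeds of each species were grown in Petri dishes with 10 seeds per dish, at 28 °C, 70–80% RH, 16:8 h light:dark photoperiod and 3000 lx light for 5 days. Root and stem lengths were measured for the 10 seeds and averaged. Each test and its controls were run in three replicates, and the data were given probit analysis.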

In assay [2] the test system is Radish. The assay can be described thus: Inhibition of stem growth of Raphanus sativus at 100 mg/L. It counts as functional. The gist of the method:
as §1

The subject of assay [3] is Radish. Kind of assay: Herbicidal activity against Raphanus sativus at 450 g ai/ha in greenhouse in vivo test. Type of assay: functional, organism-based.
In assay [4] the test system is Radish. The assay can be described thus: Inhibition of root growth of Raphanus sativus at 100 mg/L. It counts as functional. The gist of the method: as §1
The subject of assay [5] is Brassica rapa subsp. oleifera. The assay can be described thus: Inhibition of stem growth of Brassica campestris at 100 mg/L. Type of assay: functional. The gist of the method: as §1
Assay [6] relates to Echinochloa crus-galli. The assay can be described thus: Inhibition of root growth of Echinochloa crus-galli at 100 mg/L. It counts as functional. The gist of the method: as §1
For assay [7], the system named is Sorghum bicolor. The assay can be described thus: Herbicidal activity against Sorghum bicolor at 450 g ai/ha in greenhouse in vivo test. Type of assay: functional, organism-based.
Assay [8] deals with Cucumis sativus. The assay can be described thus: Inhibition of stem growth of Cucumis sativus at 100 mg/L. Type of assay: functional. The gist of the method:
as §1

For assay [9], the system named is Triticum aestivum. The assay can be described thus: Herbicidal activity against Triticum aestivum at 450 g ai/ha in greenhouse in vivo test. It counts as functional, organism-based.
The subject of assay [10] is Echinochloa crus-galli. Kind of assay: Herbicidal activity against Echinochloa crus-galli at 450 g ai/ha in greenhouse in vivo test. It counts as functional, organism-based.
The subject of assay [11] is Cucumis sativus. Kind of assay: Inhibition of root growth of Cucumis sativus at 100 mg/L. Type of assay: functional. In a few lines:
as §1

For assay [12], the system named is Echinochloa crus-galli. Kind of assay: Inhibition of stem growth of Echinochloa crus-galli at 100 mg/L. It counts as functional. The gist of the method:
as §1

Assay [13] has as its system Triticum aestivum. The assay can be described thus: Inhibition of stem growth of Triticum aestivum at 100 mg/L. Type of assay: functional. The gist of the method:
as §1

Assay [14] concerns Cucumis sativus. The assay can be described thus: Herbicidal activity against Cucumis sativus at 450 g ai/ha in greenhouse in vivo test. Type of assay: functional, organism-based.
Assay [15] concerns Brassica rapa subsp. oleifera. Kind of assay: Herbicidal activity against Brassica campestris at 450 g ai/ha in greenhouse in vivo test. Type of assay: functional, organism-based.
A further assay has as its system Tetranychus cinnabarinus. The assay can be described thus: Insecticidal activity against Tetranychus cinnabarinus at 250 mg/L. Type of assay: functional. In a few lines:
(§2)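 Groups of 10 of each species were placed in glass Petri dishes and sprayed with test solution using a Potter sprayer. After air-drying, they were held under normal rearing conditions. Mortality at 72 h was taken from the number and size of live larvae relative to untreated controls.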

In assay [16] the test system is Sorghum bicolor. Kind of assay: Inhibition of root growth of Sorghum bicolor at 100 mg/L. It counts as functional. The gist of the method:
as §1

Assay [17] concerns Triticum aestivum. The assay can be described thus: Inhibition of root growth of Triticum aestivum at 100 mg/L. Type of assay: functional. In a few lines:
as §1

Another assay concerns Aphis. Kind of assay: Insecticidal activity against Aphis medicagini at 250 mg/L. It counts as functional. In a few lines: as §2
Assay [18] deals with Sorghum bicolor. Kind of assay: Inhibition of stem growth of Sorghum bicolor at 100 mg/L. It counts as functional. The gist of the method: as §1

Active and inactive are the calls of the source. The calls are words filed in the database; no cut-off is given here.

Consider `CCOC(=O)C(C)n1nnn(-c2ccc(Cl)cc2)c1=O` (stereo not given), for which the inhibition – broadly, how much of the control response was suppressed – at 100 µg/mL stood at 0% in [1]; 50% in the assay on Radish [2]; 70% in the assay on Radish [4]; 0% in assay [5]; 0% with Echinochloa crus-galli [6]; 0% in the assay with Cucumis sativus [8]. Moreover, the inhibition at 100 µg/mL with Cucumis sativus [11] was 0%; in the assay on Echinochloa crus-galli [12], 0%; with Triticum aestivum [13] it was 70%; in the assay on Sorghum bicolor [16], 95%; in the assay on Triticum aestivum [17], 80%; in the assay on Sorghum bicolor [18] it was 40%. In addition, the result (in the assay on Radish [3]; in the assay on Sorghum bicolor [7]; in the assay on Triticum aestivum [9]; with Echinochloa crus-galli [10]; in the assay on Cucumis sativus [14]; in assay [15]) was inactive. In addition, the Activity in the assay with Tetranychus cinnabarinus was 97.1%; with Aphis, 0%.

With `CCCCSc1nnc(Cn2nnn(-c3ccc(Cl)cc3)c2=O)s1`, the inhibition at 100 µg/mL in assay [1] came to 50%; with Radish [2], 0%; with Radish [4], 30%; in [5], 40%; in the assay on Echinochloa crus-galli [6], 70%; in the assay with Cucumis sativus [8] it was 0%. For the same compound, the inhibition at 100 µg/mL is 0% in the assay on Cucumis sativus [11]; 30% in the assay on Echinochloa crus-galli [12]; 40% in the assay with Triticum aestivum [13]; 50% in the assay on Sorghum bicolor [16]; 40% in the assay with Triticum aestivum [17]; 40% in the assay on Sorghum bicolor [18]. For the same compound, the outcome (in the assay with Radish [3]; in the assay on Sorghum bicolor [7]; in the assay with Triticum aestivum [9]; in the assay on Echinochloa crus-galli [10]; with Cucumis sativus [14]; in [15]) was inactive. Also, the Activity in the assay with Tetranychus cinnabarinus worked out at 5.7%; with Aphis it was 0%.

Consider `O=c1n(Cc2nnc(SCc3ccccc3F)s2)nnn1-c1ccc(Cl)cc1`, for which the inhibition at 100 µg/mL in assay [1] turned out to be 80%; in the assay on Radish [2] it was 60%; in the assay with Radish [4], 80%; in assay [5], 70%; in the assay on Echinochloa crus-galli [6], 60%; with Cucumis sativus [8], 70%. The inhibition at 100 µg/mL in the assay on Cucumis sativus [11] came out at 70%; with Echinochloa crus-galli [12] it was 70%; in the assay with Triticum aestivum [13], 80%; in the assay on Sorghum bicolor [16], 70%; with Triticum aestivum [17], 80%; in the assay with Sorghum bicolor [18] it was 70%. The result (in the assay with Radish [3]; with Sorghum bicolor [7]; in the assay on Triticum aestivum [9]; with Echinochloa crus-galli [10]; in the assay on Cucumis sativus [14]; in assay [15]) was inactive. In addition, the Activity with Tetranychus cinnabarinus amounted to 0%; with Aphis, 18.6%.

Turning to `CSc1nnc(Cn2nnn(-c3ccc(Cl)cc3)c2=O)s1`, the inhibition at 100 µg/mL in assay [1] came to 0%; with Radish [2] it was 50%; with Radish [4], 50%; in assay [5], 70%; in the assay with Echinochloa crus-galli [6], 30%; with Cucumis sativus [8], 60%. For the same compound, the inhibition at 100 µg/mL came to 40% in the assay on Cucumis sativus [11]; 0% in the assay with Echinochloa crus-galli [12]; 50% with Triticum aestivum [13]; 60% in the assay on Sorghum bicolor [16]; 60% in the assay on Triticum aestivum [17]; 40% in the assay on Sorghum bicolor [18]. Further, the result (in the assay with Radish [3]; with Sorghum bicolor [7]; in the assay on Triticum aestivum [9]; in the assay with Echinochloa crus-galli [10]; in the assay on Cucumis sativus [14]; in assay [15]) was inactive. Further, the figures for the Activity in the assay on Tetranychus cinnabarinus and in the assay on Aphis were 0% and 5.7%, respectively.

As to `COc1cccc(Cn2nnn(-c3ccc(Cl)cc3)c2=O)c1`, the inhibition at 100 µg/mL (in [1]; in the assay with Radish [2]; in the assay on Radish [4]; in [5]; in the assay on Echinochloa crus-galli [6]; in the assay on Cucumis sativus [8]) was 0% each time. The inhibition at 100 µg/mL in the assay with Cucumis sativus [11], with Echinochloa crus-galli [12], with Triticum aestivum [13], in the assay with Sorghum bicolor [16], in the assay with Triticum aestivum [17] and with Sorghum bicolor [18] was 0% in each case. Further, the result (in the assay with Radish [3]; with Sorghum bicolor [7]; in the assay on Triticum aestivum [9]; in the assay on Echinochloa crus-galli [10]; in the assay on Cucumis sativus [14]; in assay [15]) was inactive. For the same compound, the Activity in the assay with Tetranychus cinnabarinus is 0%; in the assay with Aphis it was 3.3%.

As to `O=c1n(Cc2nnc(SCc3cccc(F)c3)s2)nnn1-c1ccc(Cl)cc1`, the inhibition at 100 µg/mL in assay [1] is 40%; with Radish [2] it was 50%; with Radish [4], 50%; in assay [5], 0%; in the assay with Echinochloa crus-galli [6] it was 50%; in the assay with Cucumis sativus [8] it was 30%. The inhibition at 100 µg/mL in the assay with Cucumis sativus [11] was 30%; in the assay with Echinochloa crus-galli [12], 70%; in the assay with Triticum aestivum [13], 70%; in the assay with Sorghum bicolor [16], 40%; in the assay on Triticum aestivum [17], 40%; with Sorghum bicolor [18], 40%. Also, the result (in the assay on Radish [3]; in the assay with Sorghum bicolor [7]; with Triticum aestivum [9]; in the assay with Echinochloa crus-galli [10]; in the assay on Cucumis sativus [14]; in assay [15]) was inactive. The Activity in the assay with Tetranychus cinnabarinus is 2.9%; in the assay on Aphis it was 0%.

As to `O=c1c(Cn2nnn(-c3ccc(Cl)cc3)c2=O)coc2ccccc12`, the inhibition at 100 µg/mL (in [1]; in the assay with Radish [2]; in the assay with Radish [4]; in assay [5]; in the assay with Echinochloa crus-galli [6]; in the assay on Cucumis sativus [8]) was 0% in each case. Further, the inhibition at 100 µg/mL in the assay with Cucumis sativus [11] was determined as 0%; with Echinochloa crus-galli [12], 0%; with Triticum aestivum [13] it was 30%; in the assay with Sorghum bicolor [16], 0%; in the assay on Triticum aestivum [17], 0%; with Sorghum bicolor [18], 0%. In addition, the result (in the assay on Radish [3]; with Sorghum bicolor [7]; with Triticum aestivum [9]; with Echinochloa crus-galli [10]; in the assay with Cucumis sativus [14]; in assay [15]) was inactive. Further, the Activity with Tetranychus cinnabarinus worked out at 100%; in the assay with Aphis it was 1.7%.

For the compound `O=c1c(Cn2nnn(-c3ccccc3Cl)c2=O)coc2ccccc12`, the inhibition at 100 µg/mL in assay [1] worked out at 50%; in the assay with Radish [2], 30%; in the assay on Radish [4] it was 50%; in assay [5], 30%; with Echinochloa crus-galli [6], 0%; in the assay with Cucumis sativus [8] it was 0%. Further, the inhibition at 100 µg/mL with Cucumis sativus [11] stood at 0%; in the assay on Echinochloa crus-galli [12], 0%; in the assay with Triticum aestivum [13], 30%; in the assay on Sorghum bicolor [16], 50%; with Triticum aestivum [17], 0%; with Sorghum bicolor [18], 30%. Further, the result (in the assay on Radish [3]; in the assay with Sorghum bicolor [7]; in the assay with Triticum aestivum [9]; with Echinochloa crus-galli [10]; in the assay with Cucumis sativus [14]; in assay [15]) was inactive. Moreover, the Activity was 2.9% in the assay with Tetranychus cinnabarinus and 13.3% in the assay on Aphis.

With `C=CCn1nnn(-c2ccccc2Cl)c1=O`, the inhibition at 100 µg/mL in [1] came out at 0%; in the assay with Radish [2] it was 0%; with Radish [4] it was 0%; in assay [5] it was 60%; with Echinochloa crus-galli [6], 0%; in the assay on Cucumis sativus [8], 60%. Also, the inhibition at 100 µg/mL in the assay with Cucumis sativus [11] came out at 0%; in the assay with Echinochloa crus-galli [12] it was 0%; in the assay on Triticum aestivum [13] it was 50%; in the assay with Sorghum bicolor [16] it was 0%; in the assay with Triticum aestivum [17], 50%; in the assay with Sorghum bicolor [18], 0%. In addition, the outcome (in the assay with Sorghum bicolor [7]; in the assay with Triticum aestivum [9]; in the assay with Echinochloa crus-galli [10]; in the assay on Cucumis sativus [14]; in assay [15]) was inactive. In addition, the Activity in the assay on Tetranychus cinnabarinus stood at 98.6%; in the assay with Aphis, 1.7%.

Take `CC(C)(C)c1ccc(CSc2cnn(C(C)(C)C)c(=O)c2Cl)cc1` [PYRIDABEN]: in the assay on Tetranychus cinnabarinus, the Activity is recorded as 100%.

(Values after ChEMBL document CHEMBL1142895, “Discovery of a new insecticide lead by optimizing a target-diverse scaffold: tetrazolinone derivatives” (2007).)
